Assays:
Type in all cases: functional
Bacillus subtilis [1] = test: Antimicrobial activity against Bacillus subtilis pretreated 3 hrs before UV photosensitization measured after overnight reincubation under dark condition by agar plate disc diffusion method
Outline: (§1)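 B. subtilis 18 h broth culture (0.02 ml) mixed into 10 ml liquefied nutrient agar (beef extract, peptone, K2HPO4, agar). Each dish carries a DMF disc and a xanthotoxin disc (10 mg/ml DMF). Test plates kept dark at 37 °C for 3 h for diffusion, then uncovered and exposed to 365 nm UV for 20 min. A duplicate plate left unirradiated in the incubator overnight. Inhibition zones measured.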

Bacillus subtilis [2] = test: Antimicrobial activity against 20 mins UV photosensitized Bacillus subtilis measured after overnight reincubation under dark condition by agar plate disc diffusion method; outline: as §1
Escherichia coli = test: Antibacterial activity against Escherichia coli at 50 mg/mL after 48 hrs by agar plate disc diffusion method; details: read-out: IZ
Outline: (§2)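 Discs placed on nutrient agar plates (15 ml agar seeded with 0.2 mL of 18 h liquid culture of each organism); plates incubated 37 °C for 48 h, inhibition zone diameter read in mm around each disc. DMF-impregnated discs as solvent control; tetracycline (antibacterial) and amphotericin B (antifungal) references run concurrently.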

Staphylococcus aureus = test: Antibacterial activity against Staphylococcus aureus at 50 mg/mL after 48 hrs by agar plate disc diffusion method; details: read-out: IZ; outline: as §2
Candida albicans = test: Antifungal activity against Candida albicans at 50 mg/mL after 48 hrs by agar plate disc diffusion method; details: read-out: IZ; outline: as §2

Cc1c(C(=O)NNC(=S)NCc2ccccc2)c(=O)oc2ccc3c(-c4ccccc4)cc(=O)oc3c12
inhibition zone (IZ) (Bacillus subtilis [1]): 18 millimeter | inhibition zone (IZ) (Bacillus subtilis [2]): 22 millimeter | zone of inhibition at 50000 µg/mL (Escherichia coli): 20 mm | zone of inhibition at 50000 µg/mL (Staphylococcus aureus): 30 mm

COc1c2occc2c(OC)c2c(C)c(C(=O)NNC(=S)NCc3ccccc3)c(=O)oc12
inhibition zone (IZ) (Bacillus subtilis [1]): 10 millimeter | inhibition zone (IZ) (Bacillus subtilis [2]): 12 millimeter

COc1c2occc2c(OC)c2c(C)c(-c3nnc(S)n3Cc3ccccc3)c(=O)oc12
inhibition zone (IZ) (Bacillus subtilis [2]): 11 millimeter

Cc1c(-c2nnc(S)n2Cc2ccccc2)c(=O)oc2ccc3c(-c4ccccc4)cc(=O)oc3c12
inhibition zone (IZ) (Bacillus subtilis [2]): 12 millimeter

COc1c2occc2c(OC)c2c(C)c(C(=O)NN)c(=O)oc12
inhibition zone (IZ) (Bacillus subtilis [1]): 12 millimeter | inhibition zone (IZ) (Bacillus subtilis [2]): 14 millimeter | zone of inhibition at 50000 µg/mL (Escherichia coli): 18 mm

C[C@@H]1[C@H](O)[C@@H](C)/C=C/C=C/C=C/C=C/C=C/C=C/C=C/[C@H](O[C@@H]2O[C@H](C)[C@@H](O)[C@H](N)[C@@H]2O)C[C@@H]2O[C@](O)(C[C@@H](O)C[C@@H](O)[C@H](O)CC[C@@H](O)C[C@@H](O)CC(=O)O[C@H]1C)C[C@H](O)[C@H]2C(=O)O [AMPHOTERICIN B]
zone of inhibition at 50000 µg/mL (Candida albicans): 30 mm

COc1c2occc2cc2ccc(=O)oc12 [METHOXSALEN]
inhibition zone (IZ) (Bacillus subtilis [2]): 12 millimeter

CN(C)[C@@H]1C(O)=C(C(N)=O)C(=O)[C@@]2(O)C(O)=C3C(=O)c4c(O)cccc4[C@@](C)(O)[C@H]3C[C@@H]12 [TETRACYCLINE]
inhibition zone (IZ) (Bacillus subtilis [1]): 30 millimeter | zone of inhibition at 50000 µg/mL (Escherichia coli): 34 mm | zone of inhibition at 50000 µg/mL (Staphylococcus aureus): 36 mm

Reference: ChEMBL document CHEMBL1154697, “Design, synthesis and docking studies of new furobenzopyranones and pyranobenzopyranones as photoreagent towards DNA and as antimicrobial agents” (2010)
